Legend:
[1] = target: T1, Metabotropic glutamate receptor 5 (Homo sapiens, UniProt P41594); assay: Inhibitory concentration against human recombinant metabotropic glutamate receptor 5 (mGlu5) in Ltk cells determined using fluorescence detection method; assay type: cell-based
Outline: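 Automated functional Ca2+ flux assay in Ltk cells stably expressing human recombinant mGlu5. Changes in cytosolic Ca2+ were read by fluorescence with the Ca2+-sensitive dye fura-2. IC50 values are means of two to three experiments.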

[2] = target: T1, Metabotropic glutamate receptor 5; assay: Inhibitory concentration against human recombinant metabotropic glutamate receptor 5 (mGlu5) in Ltk cells determined using fluorescence detection method; NA=Not Active; assay type: cell-based
Outline: (§1)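 Automated functional Ca2+ flux assay in Ltk cells stably expressing human recombinant mGlu5. Changes in cytosolic Ca2+ were read by fluorescence with the Ca2+-sensitive dye fura-2. IC50 values are means of two to three experiments. Compounds were called not active when IC50 > 10 μM.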

[3] = Modest half life in rat was determined; LOQ = limit of quantitation; assay type: ADME; settings: in vivo
[4] = High plasma clearance in rat was determined; assay type: ADME, organism-based; settings: read-out: Clp
[5] = Oral bioavailability in rat; LOQ = limit of quantitation; assay type: ADME, organism-based; settings: in vivo
[6] = target: T1, Metabotropic glutamate receptor 5; assay: Inhibitory concentration against human recombinant metabotropic glutamate receptor 5 (mGlu5) in Ltk cells determined using fluorescence detection method; IA=Inactive; assay type: cell-based; outline: as §1
[7] = Modest half life in rat was determined; assay type: ADME; settings: in vivo
[8] = Low oral bioavailability was determined; assay type: ADME, organism-based; settings: rat, in vivo
[9] = Modest half life was determined; assay type: ADME; settings: rat
[10] = High plasma clearance was determined; assay type: ADME, organism-based; settings: rat, read-out: Clp

T1 sequence (P41594 whole entry): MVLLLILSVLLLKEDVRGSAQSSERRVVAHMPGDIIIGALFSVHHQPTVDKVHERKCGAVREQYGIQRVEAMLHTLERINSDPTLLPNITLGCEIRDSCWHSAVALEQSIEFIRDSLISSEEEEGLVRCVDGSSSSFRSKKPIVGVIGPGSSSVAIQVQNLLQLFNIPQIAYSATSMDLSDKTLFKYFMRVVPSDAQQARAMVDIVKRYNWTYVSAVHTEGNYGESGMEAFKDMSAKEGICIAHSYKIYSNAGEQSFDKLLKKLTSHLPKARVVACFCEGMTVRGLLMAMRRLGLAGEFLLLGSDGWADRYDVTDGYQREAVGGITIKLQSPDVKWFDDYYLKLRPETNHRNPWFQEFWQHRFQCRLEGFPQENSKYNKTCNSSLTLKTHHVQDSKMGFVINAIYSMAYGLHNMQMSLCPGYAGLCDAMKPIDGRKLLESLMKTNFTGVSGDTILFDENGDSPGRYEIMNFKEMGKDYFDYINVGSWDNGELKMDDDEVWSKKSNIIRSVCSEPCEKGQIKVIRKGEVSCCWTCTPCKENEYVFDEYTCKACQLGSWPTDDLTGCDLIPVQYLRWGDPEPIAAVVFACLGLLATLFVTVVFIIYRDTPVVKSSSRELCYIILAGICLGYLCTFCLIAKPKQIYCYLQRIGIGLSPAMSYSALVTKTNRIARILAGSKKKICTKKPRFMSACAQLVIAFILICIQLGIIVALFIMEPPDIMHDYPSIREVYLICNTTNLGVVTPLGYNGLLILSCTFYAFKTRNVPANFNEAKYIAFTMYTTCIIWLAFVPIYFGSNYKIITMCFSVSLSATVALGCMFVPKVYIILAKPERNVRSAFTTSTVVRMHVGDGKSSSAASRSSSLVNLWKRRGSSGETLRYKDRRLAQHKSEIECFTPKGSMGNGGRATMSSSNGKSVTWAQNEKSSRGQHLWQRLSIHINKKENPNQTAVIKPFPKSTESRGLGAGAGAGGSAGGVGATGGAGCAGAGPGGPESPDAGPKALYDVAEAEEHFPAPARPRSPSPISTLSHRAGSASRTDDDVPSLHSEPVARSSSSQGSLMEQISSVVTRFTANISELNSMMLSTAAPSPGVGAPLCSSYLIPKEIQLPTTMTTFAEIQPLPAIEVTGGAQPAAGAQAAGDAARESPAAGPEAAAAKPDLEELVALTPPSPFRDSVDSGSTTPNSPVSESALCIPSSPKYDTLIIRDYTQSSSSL

Row | Structure (SMILES) | IC50 [1] [µM] | also measured
1 | CN(C)c1nc(N)c(C(=O)Nc2ccccn2)nc1Cl | 0.134 | 
2 | CN(C)c1cnc(C(=O)Nc2ccccn2)c(N)n1 | 5.08 | 
3 | Cc1cncc(C(=O)Nc2ccccn2)n1 | 0.165 | 
4 | O=C(Nc1ccccn1)c1cncc(Cl)n1 | 0.254 | 
5 | Cc1ccc(O)c(C(=O)Nc2cccc(C)n2)c1 | 0.105 | 
6 | CNc1ncc(Cl)nc1C(=O)Nc1ccccn1 | 0.145 | 
7 | CN(C)c1ncc(Br)nc1C(=O)Nc1ccccn1 |  | IC50 [2]: Not Active
8 | O=C(Nc1ccccn1)c1cncc(Br)c1 |  | IC50 [6]: Not Active
9 | Nc1nc(N)c(C(=O)Nc2ccccn2)nc1Cl | 3.8 | 
10 | Cc1cccc(N(C)C(=O)c2nc(C)cnc2N)n1 |  | IC50 [6]: Not Active
11 | Nc1nc(N2CCCCC2)c(Cl)nc1C(=O)Nc1ccccn1 | 0.103 | 
12 | O=C(Nc1ccccn1)c1cccc(Br)c1 |  | IC50 [6]: Not Active
13 | Nc1nccnc1C(=O)Nc1ccccn1 | 3.54 | 
14 | O=C(Nc1ccccn1)c1cnccn1 |  | IC50 [2]: Not Active
15 | CN(C)c1ncc(C(=O)Nc2ccccn2)nc1Cl | 0.158 | 
16 | Cc1cccc(NC(=O)c2cccc(C)n2)n1 | 0.032 | 

Further lines, with some results ahead:

Row | IC50 [1] [µM] | Structure (SMILES) | also measured
17 | 0.008 | Cc1cccc(NC(=O)c2nc(C)cnc2N)n1 | 
18 | 0.007 | Cc1cccc(NC(=O)c2nc(C)ccc2O)n1 | T1/2 [3]: Limit of quantification; clearance [4]: > 100 mL/min/kg; F [5]: Limit of quantification
19 | 0.023 | CC(C)Nc1nc(N)c(C(=O)Nc2ccccn2)nc1Cl | 
20 | 0.021 | Cc1cccc(NC(=O)c2cccc(Br)n2)n1 | 
21 | 0.022 | Cc1cccc(NC(=O)c2nc(C)ccc2N)n1 | 
22 | 0.011 | Cc1cccc(NC(=O)c2nc(C)ccc2Nc2cccnc2)n1 | half-life [7]: 1.25 h; clearance [4]: 176 mL/min/kg
23 | 0.012 | Nc1ncc(Br)nc1C(=O)Nc1ccccn1 | 
24 | 0.028 | Cc1cnc(N)c(C(=O)Nc2ccccn2)n1 | bioavailability [8]: 20%; half-life [9]: 4.4 h; clearance [10]: 56 mL/min/kg
25 | 0.011 | Nc1ncc(Cl)nc1C(=O)Nc1ccccn1 | 
26 | 0.005 | Cc1cccc(NC(=O)c2nc(Cl)cnc2N)n1 | 
